Only some compounds are listed: those with a hit (about 2% of all), similar ones and a draw of the others.
SR-BI DiI-HDL act: enhances SR-BI lipid uptake from DiI-HDL; activation, % at 12.5 µM; CHO ldlA[mSR-BI] cells, DiI-HDL uptake fluorescence, 3 h; 100 = double the neutral-control signal; AID 504775; actives 0.096% (n = 320,000);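 active = mean replicate activation of at least 60% and every replicate at or above 60%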;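 note: 0% = median plate neutral-control signal and 100% = twice that signal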
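Assay system: CHO ldlA[mSR-BI] cells, LDL receptor-null, SR-BI overexpressing; medium: Ham's F12 with 0.5% BSA, HEPES 25 mM, pH 7.4; also added: DiI-HDL 10 µg/mL; timing: 3 h uptake period with compound, 37 °C; signal: DiI fluorescence, bottom read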
sPLA2-III inh: Inhibits HGIII-sPLA2 liposome hydrolysis, primary screen; Q9NZ20; QFRET BODIPY PC-A2 liposome hydrolysis, fluorescence; inhibition, % at 12.2 µM; actives 0.56% (n = 370,000);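 active = inhibition above mean plus 3 SD of compounds lying within the high and low control bounds, cut at about 19% in these data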;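 note: 0% = median of test compound wells and 100% = no enzyme DMSO wells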
Target sequence (Q9NZ20 whole entry, looked up): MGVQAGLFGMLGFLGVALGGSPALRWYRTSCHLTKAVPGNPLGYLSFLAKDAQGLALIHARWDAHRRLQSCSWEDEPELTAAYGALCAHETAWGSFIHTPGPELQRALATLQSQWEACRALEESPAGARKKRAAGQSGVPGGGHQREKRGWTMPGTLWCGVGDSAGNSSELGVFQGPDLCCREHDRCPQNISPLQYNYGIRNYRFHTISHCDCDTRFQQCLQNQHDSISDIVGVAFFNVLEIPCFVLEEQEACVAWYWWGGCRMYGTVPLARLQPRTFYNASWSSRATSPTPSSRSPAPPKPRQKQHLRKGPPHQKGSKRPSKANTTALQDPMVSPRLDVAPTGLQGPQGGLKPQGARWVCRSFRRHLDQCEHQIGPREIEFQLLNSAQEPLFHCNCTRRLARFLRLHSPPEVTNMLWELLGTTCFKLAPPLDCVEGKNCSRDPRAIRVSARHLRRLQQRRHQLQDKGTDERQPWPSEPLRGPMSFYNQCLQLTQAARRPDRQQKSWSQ
Xi reactivation: X-chromosome reactivation activator | XiGFP mouse fibroblasts, % GFP-positive cells imaging, 3 d; cells co-treated with 5-aza-dC sensitizer; scaled so ellipticine positive control = 100% | activation, % at 7.58 µM | actives 0.055% (n = 360,000) | AID 743238;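 active = mean normalized replicate activation at least 10% and every replicate at or above 10%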;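 note: 0% = median of on-plate neutral control wells and 100% = ellipticine 6 µM median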
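material = 68-5-11 XiGFP fibroblast line | medium = DMEM plus 5-aza-dC sensitizer | schedule = 3 days compound exposure | benchmarks = positive control ellipticine, 6 µM final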
SR-BI HDL uptake: mouse SR-BI HDL lipid transfer inhibition | ldlA[mSR-BI] CHO cells, DiI-HDL uptake fluorescence, 3 h | Q61009 | actives 0.96% (n = 320,000) | inhibition, % at 12.5 µM;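 active = mean replicate inhibition of at least 70% and a set share of replicates each scoring 70 or more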;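 note: 0% = median of neutral control wells and 100% = median of positive control wells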
ARNT-TACC3 inh: ARNT/TACC3 interaction disruption; Q9Y6A5; AlphaScreen His-ARNT PAS-B/GST-TACC3 binding, luminescence; TACC3 fragment carries E629A point mutation; inhibition, % at 9.99 µM; actives 0.66% (n = 390,000);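 active = mean inhibition of replicates at least 50% and at least half of replicates each reaching 50%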;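 note: 0% = complete ARNT plus TACC3 wells and 100% = ARNT alone without TACC3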
NSD2 HMT inh: blocks human histone methyltransferase NSD2. inhibition, % at 12.5 µM. actives 0.54% (n = 310,000). NSD2 peptide methylation, AlphaScreen, 120 min; in the data active = inhibition above about 50%
sPLA2 confirm: human GIII-sPLA2 inhibition, confirmation; actives 34% (n = 2,000); shares compounds with sPLA2-III inh; recombinant hGIII-sPLA2, BODIPY PC-A2 QFRET fluorescence; inhibition, % at 12.2 µM; AID 743280;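 active = mean inhibition across triplicates above the hit cutoff set in the earlier primary screen, cut at about 19% in these data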;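 note: 0% = enzyme with DMSO and 100% = DMSO wells lacking enzyme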
535nm interf: 535nm fluorescence interference, HGIII-sPLA2 counter-screen; shares compounds with sPLA2-III inh; BODIPY FL product fluorescence interference, QFRET; inhibition, % at 12.2 µM; actives 8.5% (n = 2,000);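 active = average inhibition above the solvent-only control mean plus 3 SD, cut at about 6% in these data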;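 note: 0% = DMSO with substrate plus product and 100% = DMSO with substrate alone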
535nm interf DR: 535nm optical interference dose response, HGIII-sPLA2 counter-screen; shares compounds with sPLA2-III inh; BODIPY FL product fluorescence interference, cell-free; IC50, µM; 240 tested, under 10 active;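 active = IC50 at or below 10 µM; inactive = IC50 above 10 µM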
Starred values were filed as active, the others as inactive; nt = not tested or not shown.

SMILES	SR-BI DiI-HDL act	sPLA2-III inh	Xi reactivation	SR-BI HDL uptake	ARNT-TACC3 inh	NSD2 HMT inh	sPLA2 confirm	535nm interf	others
CC1CCN(C(=O)COC(=O)c2ccc(Br)o2)CC1	21	-2	nt	-21	-5	-10	nt	nt
Cc1cc2ncn(N)c2cc1C	8	90*	nt	-8	-9	0	-1	-7
C[C@H](NC(=O)C[C@@H]1C[C@H]2c3cc(NC(=O)c4cccnc4)ccc3O[C@H]2[C@@H](CO)O1)c1ccccc1	nt	nt	0	nt	-1	nt	nt	nt
O=C(/C=C/c1cccs1)N1CCC2(CC1)Oc1ccc(Cl)cc1C(=O)C21CC(c2cccnc2)=NO1 (configuration not stated)	-7	-6	0	7	-4	nt	nt	nt
Cc1cc(SCC(=O)NN=C2CCN(C(C)C)CC2)c(C)cc1Br	9	22*	0	-9	28	2	4	-16
Cc1csc(NC(=O)CSc2ccccc2F)n1	-3	-3	0	3	-13	2	nt	nt
CCC(=O)NC(c1ccc(Cl)cc1Cl)c1ccc2cccnc2c1O (configuration not stated)	4	33*	0	-4	14	-2	25*	-6
CCOc1ccc2oc(C(=O)Nc3nccs3)c(C)c2c1	-22	11	0	22	-8	-1	nt	nt
CN(C)C(=O)/C(=C/c1cn(-c2ccccc2)nc1-c1cccc([N+](=O)[O-])c1)NC(=O)c1ccccc1	2	3	0	-2	-3	-1	nt	nt
CC(=O)CC[C@@H]1CC[C@]2(CCCN(S(C)(=O)=O)C2)O1	nt	22*	nt	nt	nt	nt	-2	-6
CNC(=S)N/N=C/c1cc(Br)cc(Br)c1O	-3	44*	0	3	48*	-4	51*	5	535nm interf DR=>122
Cc1cc(-c2n[nH]c(=S)n2CC(C)C)cs1	-9	20*	0	9	-28	2	24*	0
COc1ccc(-c2ccccc2[C@H]2[C@@H](C#N)N(C(=O)NC3CCCC3)[C@H]2CO)cc1	nt	nt	0	nt	nt	nt	nt	nt
CC(C)(C)Cc1nnc(NS(=O)(=O)c2ccc([N+](=O)[O-])cc2)s1	-8	-24	0	8	-8	0	nt	nt
CC1(C)CC(CCN)(Cc2ccccc2Cl)CCO1 (configuration not stated)	1	20*	0	-1	1	9	11	-12
CCCCCCOC(=O)CCc1c(C)nc(N)[nH]c1=O	5	1	nt	-5	-5	6	nt	nt
Cc1nc2c(C)cccn2c1/C(O)=C1\C(=O)C(=O)N(CCN(C)C)C1c1ccccc1 (configuration not stated)	7	20*	0	-7	-7	24	6	0
COc1cccc(N2[C@@H](CC(=O)O)c3ccccc3S2(=O)=O)c1	13	6	0	-13	nt	nt	nt	nt
S=c1[nH]nc(-c2ccccc2Br)n1Cc1ccccc1	8	26*	0	-8	-1	2	19	0
O=C(OCn1nnc2ccccc2c1=O)c1cc(-c2ccccc2)nc2ccccc12	-8	23*	0	8	-6	20	-4	-2
Cc1cc(C)cc(N(CC(=O)NC2CCCCC2)C(=O)CNC(=O)c2ccco2)c1	15	-1	0	-15	-9	0	nt	nt
C/C(=N\NC(=S)NC(C)C)c1cccc([N+](=O)[O-])c1	-14	20*	0	14	4	1	22*	-5
COc1cccc(N=Nc2ccc(O)c3ncccc23)c1	-8	25*	3	8	20	14	51*	14*
CCC(=O)Nc1ccc(C(=O)NNC(=O)CCCCC(=O)NNC(=O)c2ccc(NC(=O)CC)cc2)cc1	nt	22*	0	nt	nt	18	2	-10
CC(C)(C)c1cc(Cl)c(O)c(NC(=S)NC(=O)c2cccnc2)c1	-24	25*	1	24	11	0	23*	1
SMILES	SR-BI DiI-HDL act	sPLA2-III inh	Xi reactivation	SR-BI HDL uptake	ARNT-TACC3 inh	NSD2 HMT inh	sPLA2 confirm	535nm interf	others
Nc1ccc2nc(-c3ccc(N)c(Cl)c3)[nH]c2c1	-25	21*	nt	25	1	3	9	0
CCCC[C@@H]1C(=O)N2N=Cc3cc(C)c(C)cc3[C@H]2N2N=Cc3cc(C)c(C)cc3[C@@H]12	nt	20*	nt	nt	nt	nt	-6	-23
CC(C)NC(=O)Nc1ccc2c(c1)C(=O)N([C@@H](C)CO)C[C@H](C)[C@H](CN(C)CC1CCCCC1)O2	nt	nt	0	nt	5	nt	nt	nt
O=C(O)c1cc(Cl)ccc1OS(=O)(=O)c1ccc(Cl)s1	9	1	0	-9	-3	0	nt	nt
CC(C)n1nc(C(=O)NCCCN2CCCC2=O)c2ccccc2c1=O	-7	-2	0	7	0	24	nt	nt
CCCn1c(=O)c2ccccc2n2c(SCCOc3ccc(C)cc3)nnc12	4	19*	nt	-4	-12	-2	10	-14
S=C(Nc1ccccc1)Nc1nc2ccccc2n1CCOc1ccc(Cl)cc1	-25	5	0	25	3	-1	nt	nt
CCc1c(C)sc(NC(=O)c2cccs2)c1C#N	-6	20*	0	6	2	3	25*	-3
Cc1cc(C)cc(NC(=O)CSc2ccc(-c3ccccn3)nn2)c1	-52	0	0	52	11	1	nt	nt
COc1cc(C(=O)NNC(=S)NC(=O)c2ccc(Cl)cc2)cc(OC)c1OC	0	26*	0	0	6	2	30*	-24	535nm interf DR=>122
Cc1cc(N/N=C/c2ccc(O)cc2)c2cccc(C)c2n1	-10	-9	1	10	1	0	nt	nt
CCc1ccc(N2C(=O)C3NN=C(C(=O)OCc4ccccc4)C3C2=O)cc1 (configuration not stated)	-8	8	0	8	-1	-1	nt	nt
COc1cc(NC(=O)Cn2cnc3ccccc3c2=O)c(OC)cc1Cl	-29	5	0	29	nt	-2	nt	nt
Cc1ccc2c(c1)c1c(n2CC(O)CNC2CCCC2)CCCC1 (configuration not stated)	nt	20*	0	nt	7	31	6	-29
CN(C)CCN1C(=O)CCC2(C)C1=CCC1C2CCC2(C)C1CCC2(C)O (configuration not stated)	-7	-3	0	7	-4	5	nt	nt
